Experimental data taken from ChEMBL document CHEMBL5058577, “EUbOPEN Chemogenomics Library 2 (Multiplex)” (2022).

System: HEK-293T
Assay: Multiplex assay against HEK293T
Assay type: toxicity, cell-based
Conditions: human
How it was run: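 Values for tubulin, mitochondrial-mass and membrane-permeability phenotypes are per cents of cells with healthy nuclei. These cells were identified by CellPathfinder machine-learning gating of live cells that had been stained at seeding with Hoechst33342, BioTracker Green Microtubule Cytoskeleton Dye, MitoTracker Red and Annexin V Alexa Fluor 680 and imaged on a CQ1 microscope at 37°C and 5% CO2 after compound addition. The gating first set Hoechst high-intensity objects apart from normal cells, then split normal cells into healthy, pyknosed or fragmented nuclei, and pyknosed cells into mitotic or apoptotic.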

[1] = 12 h, 1 µM, compound concentration 1 uM, replicate 1
[2] = 12 h, 1 µM, compound concentration 1 uM, replicate 2
[3] = 12 h, 10 µM, compound concentration 10 uM, replicate 1
[4] = 12 h, 10 µM, compound concentration 10 uM, replicate 2
[5] = 24 h, 1 µM, compound concentration 1 uM, replicate 1
[6] = 24 h, 1 µM, compound concentration 1 uM, replicate 2
[7] = 24 h, 10 µM, compound concentration 10 uM, replicate 1
[8] = 24 h, 10 µM, compound concentration 10 uM, replicate 2
[9] = 48 h, 1 µM, compound concentration 1 uM, replicate 1
[10] = 48 h, 1 µM, compound concentration 1 uM, replicate 2
[11] = 48 h, 10 µM, compound concentration 10 uM, replicate 1
[12] = 48 h, 10 µM, compound concentration 10 uM, replicate 2

CCCCC[C@H](O)/C=C/[C@H]1[C@H](O)CC(=O)[C@@H]1CCCCCCC(=O)O [ALPROSTADIL]
Population Apoptotic (%) [1]: 35%
Population Fragmented Nuclei (%) [1]: 7%
Population Healthy Nuclei (%) [1]: 79%
Population Hoechst High Intensity Objects (%) [1]: 7%
Population Membrane Permeable-Phenotype (%) [1]: 0%
Population Mitochondria Different-Phenotype (%) [1]: 42%
Population Mitotic Cells (%) [1]: 64%
Population Normal (%) [1]: 92%
Population Pyknosed Nuclei (%) [1]: 13%
Population Tubulin-Different-Phenotype (%) [1]: 28%
Total Cell Count [1]: 471
Population Apoptotic (%) [2]: 50%
Population Fragmented Nuclei (%) [2]: 6%
Population Healthy Nuclei (%) [2]: 80%
Population Hoechst High Intensity Objects (%) [2]: 6%
Population Mitochondria Different-Phenotype (%) [2]: 55%
Population Mitotic Cells (%) [2]: 49%
Population Normal (%) [2]: 93%
Population Tubulin-Different-Phenotype (%) [2]: 18%
Total Cell Count [2]: 392
Population Apoptotic (%) [3]: 33%
Population Fragmented Nuclei (%) [3]: 7%
Population Healthy Nuclei (%) [3]: 78%
Population Hoechst High Intensity Objects (%) [3]: 6%
Population Membrane Permeable-Phenotype (%) [3]: 1%
Population Mitochondria Different-Phenotype (%) [3]: 48%
Population Mitotic Cells (%) [3]: 66%
Population Normal (%) [3]: 93%
Population Pyknosed Nuclei (%) [3]: 14%
Population Tubulin-Different-Phenotype (%) [3]: 33%
Total Cell Count [3]: 318
Population Healthy Nuclei (%) [4]: 75%
Population Hoechst High Intensity Objects (%) [4]: 9%
Population Membrane Permeable-Phenotype (%) [4]: 0%
Population Mitochondria Different-Phenotype (%) [4]: 64%
Population Normal (%) [4]: 90%
Population Pyknosed Nuclei (%) [4]: 17%
Population Tubulin-Different-Phenotype (%) [4]: 30%
Total Cell Count [4]: 309
Population Apoptotic (%) [5]: 35%
Population Fragmented Nuclei (%) [5]: 9%
Population Healthy Nuclei (%) [5]: 79%
Population Hoechst High Intensity Objects (%) [5]: 3%
Population Membrane Permeable-Phenotype (%) [5]: 1%
Population Mitochondria Different-Phenotype (%) [5]: 22%
Population Mitotic Cells (%) [5]: 64%
Population Normal (%) [5]: 96%
Population Pyknosed Nuclei (%) [5]: 10%
Population Tubulin-Different-Phenotype (%) [5]: 15%
Total Cell Count [5]: 605
Population Apoptotic (%) [6]: 34%
Population Fragmented Nuclei (%) [6]: 6%
Population Healthy Nuclei (%) [6]: 85%
Population Hoechst High Intensity Objects (%) [6]: 4%
Population Membrane Permeable-Phenotype (%) [6]: 0%
Population Mitochondria Different-Phenotype (%) [6]: 35%
Population Mitotic Cells (%) [6]: 65%
Population Normal (%) [6]: 95%
Population Pyknosed Nuclei (%) [6]: 8%
Population Tubulin-Different-Phenotype (%) [6]: 14%
Total Cell Count [6]: 526
Population Apoptotic (%) [7]: 32%
Population Fragmented Nuclei (%) [7]: 11%
Population Healthy Nuclei (%) [7]: 76%
Population Hoechst High Intensity Objects (%) [7]: 2%
Population Membrane Permeable-Phenotype (%) [7]: 0%
Population Mitochondria Different-Phenotype (%) [7]: 26%
Population Mitotic Cells (%) [7]: 67%
Population Normal (%) [7]: 97%
Population Pyknosed Nuclei (%) [7]: 12%
Population Tubulin-Different-Phenotype (%) [7]: 23%
Total Cell Count [7]: 439
Population Apoptotic (%) [8]: 36%
Population Fragmented Nuclei (%) [8]: 7%
Population Healthy Nuclei (%) [8]: 79%
Population Hoechst High Intensity Objects (%) [8]: 8%
Population Mitochondria Different-Phenotype (%) [8]: 50%
Population Mitotic Cells (%) [8]: 63%
Population Normal (%) [8]: 91%
Population Tubulin-Different-Phenotype (%) [8]: 22%
Total Cell Count [8]: 345
Population Apoptotic (%) [9]: 32%
Population Fragmented Nuclei (%) [9]: 13%
Population Healthy Nuclei (%) [9]: 79%
Population Hoechst High Intensity Objects (%) [9]: 2%
Population Membrane Permeable-Phenotype (%) [9]: 2%
Population Mitochondria Different-Phenotype (%) [9]: 12%
Population Mitotic Cells (%) [9]: 67%
Population Normal (%) [9]: 97%
Population Pyknosed Nuclei (%) [9]: 7%
Population Tubulin-Different-Phenotype (%) [9]: 11%
Total Cell Count [9]: 1005
Population Apoptotic (%) [10]: 13%
Population Fragmented Nuclei (%) [10]: 16%
Population Healthy Nuclei (%) [10]: 77%
Population Hoechst High Intensity Objects (%) [10]: 3%
Population Membrane Permeable-Phenotype (%) [10]: 0%
Population Mitochondria Different-Phenotype (%) [10]: 21%
Population Mitotic Cells (%) [10]: 86%
Population Normal (%) [10]: 96%
Population Pyknosed Nuclei (%) [10]: 6%
Population Tubulin-Different-Phenotype (%) [10]: 12%
Total Cell Count [10]: 714
Population Apoptotic (%) [11]: 25%
Population Fragmented Nuclei (%) [11]: 15%
Population Healthy Nuclei (%) [11]: 76%
Population Hoechst High Intensity Objects (%) [11]: 2%
Population Membrane Permeable-Phenotype (%) [11]: 1%
Population Mitochondria Different-Phenotype (%) [11]: 17%
Population Mitotic Cells (%) [11]: 75%
Population Normal (%) [11]: 97%
Population Pyknosed Nuclei (%) [11]: 7%
Population Tubulin-Different-Phenotype (%) [11]: 15%
Total Cell Count [11]: 685
Population Apoptotic (%) [12]: 20%
Population Fragmented Nuclei (%) [12]: 14%
Population Healthy Nuclei (%) [12]: 79%
Population Membrane Permeable-Phenotype (%) [12]: 0%
Population Mitochondria Different-Phenotype (%) [12]: 30%
Population Mitotic Cells (%) [12]: 80%
Population Pyknosed Nuclei (%) [12]: 6%
Population Tubulin-Different-Phenotype (%) [12]: 14%
Total Cell Count [12]: 537
